Assay results of several laboratories.
Lines come from different studies, so protocols differ.
Target: Calcium/calmodulin-dependent protein kinase type 1 (CAMK1, Homo sapiens, UniProt Q14012)

CS(=O)(=O)N1CCCC(NC(=O)[C@H](CCC2CCCCC2)NC(=O)c2ccc(CNc3ncnc4c3nnn4-c3ccccc3)cc2)C1 (some centres unmarked) — remaining binding (cell-free assay; competition with immobilised ligand; 0.1 µM): 96%
CNC(=O)c1cc(Oc2ccc(NC(=O)Nc3ccc(Cl)c(C(F)(F)F)c3)cc2)ccn1 — inhibition (enzyme activity; inhibitor; 10 µM): 9%
O=C1Nc2ccc(Cl)cc2C1=Cc1cc(Cl)c(O)c(Cl)c1 — remaining signal (cell-free assay; 0.5 µM): 94.9%
CC(C)c1ccc(NC(=O)c2cccs2)c(-c2nc3ccccc3[nH]c2=O)c1 — activity vs control (enzyme activity; inhibitor; 1 µM): 104%
C=CC(=O)Nc1cc(Nc2nccc(Nc3cc(Cl)c(F)cc3C(C)(C)O)n2)c(OC)cc1N1CC[C@@H](N(C)C)C1 — inhibition (enzyme activity; inhibitor; 1 µM): 2%
COc1cccc2c(NCc3ccccc3)nc(-n3c(N)nc4ccccc43)nc12 — inhibition (target engagement in cells; inhibitor; chemoproteomics; 20 mM): -2.1%
Cn1c(=O)n(-c2ccc(C(C)(C)C#N)cc2)c2c3cc(-c4cnc5ccccc5c4)ccc3ncc21 — remaining activity (enzyme activity; inhibitor; 10 µM): 100%
Cc1ccc(Nc2nccc(N(C)c3ccc4c(C)n(C)nc4c3)n2)cc1S(N)(=O)=O — inhibition (enzyme activity; inhibitor; 10 µM): 52%
Cc1sc(C(=O)NC2COC2)cc1-n1cc(NC(=O)Nc2c(F)cccc2Cl)cn1 — remaining activity (enzyme activity; inhibitor; 10 µM): 115%
O=C(Nc1cnc(Oc2ccc(F)cc2)nc1)N1CCc2ncccc2[C@@H]1c1ccc(F)cc1 — remaining binding (cell-free assay; competition with immobilised ligand; 1 µM): 73%
CC(C)(C)C(=O)c1sc(NC2CCCCC2)nc1N — remaining activity (enzyme activity; inhibitor; 10 µM): 109%
COc1cc(Nc2cnc(C#N)c(O[C@H](C)CN(C)C)n2)ncc1-c1cnn(C)c1 — remaining activity (enzyme activity; inhibitor; radiometric; 10 µM): 95%
COc1cc(/C=C/C(=O)CC(=O)/C=C/c2ccc(O)c(OC)c2)ccc1O — activity vs control (enzyme activity; inhibitor; 1 µM): 86%
CCN(CC)CCNC(=O)c1c(C)[nH]c(/C=C2\C(=O)Nc3ccc(F)cc32)c1C — inhibition (enzyme activity; inhibitor; 0.3 µM): 21%
O=C(NS(=O)(=O)c1ccc(NCC2CCOCC2)c([N+](=O)[O-])c1)c1ccc(N2CCN(Cc3ccc(C(F)(F)F)cc3-c3ccc(Cl)cc3)CC2)cc1Oc1cnc2[nH]ccc2c1 — remaining binding (cell-free assay; competition with immobilised ligand; 1 µM): 100%
CCCCNc1ncc2c(-c3ccc(F)cc3)nn(C[C@H]3CC[C@H](N)CC3)c2n1 — inhibition (target engagement in cells; inhibitor; chemoproteomics; 20 mM): 2.2%
COc1cc(-c2cc(-c3ccc(N4CCNCC4)cc3)cnc2C)cc(OC)c1OC — inhibition (enzyme activity; inhibitor; 1 µM): 1%
O=C1NC(=O)c2cc(Nc3ccc(F)cc3)c(Nc3ccc(F)cc3)cc21 — remaining signal (cell-free assay; 0.5 µM): 104%
COc1cc(Cl)c(C(=O)N[C@@H](CN[C@H]2CC[C@@H](N)CC2)Cc2ccc(C#N)cc2)cc1-c1ccc(CN[C@H](C)c2ccc(C)cc2)o1 — remaining activity (enzyme activity; inhibitor; 1 µM): 108%
CS(=O)(=O)c1cc(C2(NC(=O)c3cncc4c3cnn4-c3ccc(F)cc3)CC2)ccn1 — remaining binding (cell-free assay; competition with immobilised ligand; 1 µM): 65%
CC/C(=N\NC(=O)NCc1cccc(O)c1)c1ccc(O)c(C)c1O — inhibition (enzyme activity; inhibitor; 0.1 µM): -2.3%
O=C(Nc1cccnn1)N1CC(C/C=C/c2cncc(Oc3ccc(C(F)(F)F)cn3)n2)C1 — remaining binding (cell-free assay; competition with immobilised ligand; 1 µM): 100%
Oc1cccc(-c2nc(N3CCOCC3)c3oc4ncccc4c3n2)c1 — remaining activity (enzyme activity; inhibitor; 10 µM): 99%
Cc1nc(N2CC[C@@H](O)C2)ncc1-c1cc(C(F)(F)F)cc2[nH]ncc12 — remaining binding (cell-free assay; competition with immobilised ligand; 1 µM): 100%
CCCOc1ccc(OC)c(F)c1C(=O)c1ccc(C(=O)N[C@@H]2CNC[C@H]2NC(=O)c2ccc3[nH]ncc3c2)cc1 — remaining activity (enzyme activity; inhibitor; 10 µM): 34%
CN(C)C(=O)Cn1cc(-c2nc([C@@](C)(c3ccc(-c4cnc(N)nc4)cc3)C3CC3)no2)cn1 — remaining binding (cell-free assay; competition with immobilised ligand; 1 µM): 100%
Cc1cc(NC(=O)c2cccc3cc(-c4cccc5[nH]nc(N)c45)ccc23)ccc1F — activity vs control (enzyme activity; inhibitor; 0.1 µM): 116%
O=C(O)[C@@H]1[C@@H](Cn2nnc3ccccc3c2=O)CC[C@H]1C(=O)c1ccc(OCCC2CCOCC2)cc1 — remaining binding (cell-free assay; competition with immobilised ligand; 1 µM): 92%
Oc1cccc(-c2nc(N3CCOCC3)c3oc4ncccc4c3n2)c1 — remaining signal (cell-free assay; 0.5 µM): 101%
